From ChEMBL document CHEMBL1921792, “Synthesis and anticonvulsant activity of trans- and cis-2-(2,6-dimethylphenoxy)-N-(2- or 4-hydroxycyclohexyl)acetamides and their amine analogs” (Bioorg Med Chem, 2011)

Key:
Mus musculus [1] = assay: Anticonvulsant activity in ip dosed mouse assessed as protection against maximal electric shock-induced seizures; format: functional; conditions: Mus musculus, ip; read-out: ED50
Rattus norvegicus [2] = assay: Neurotoxicity in rat assessed as neurological deficit at 30 mg/kg, po after 1 hr […]; format: toxicity, organism-based; set-up: dose 30 mg/kg, route oral; conditions: in vivo
Method in brief: (§1)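 Rats given the compound, suspended in 0.5% methylcellulose, by the stated route and dose. Neurological deficit was recorded at the listed times as ataxia and loss of placing response and muscle tone. Reported as number of rats showing toxicity/number tested.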

Rattus norvegicus [3] = assay: Neurotoxicity in rat assessed as neurological deficit at 250 mg/kg, po after 0.5 hrs; format: toxicity, organism-based; set-up: dose 250 mg/kg, route oral; conditions: in vivo; method in brief: as §1
Rattus norvegicus [4] = assay: Neurotoxicity in rat assessed as neurological deficit at 500 mg/kg, po after 0.25 hrs; format: toxicity, organism-based; set-up: dose 500 mg/kg, route oral; conditions: in vivo; method in brief: as §1
Mus musculus [5] = assay: Neurotoxicity in mouse assessed as inability to maintain equilibrium on rotarod at 130 mg/kg, ip after 2 hrs using rotarod test; format: toxicity, organism-based; set-up: dose 130 mg/kg, route intraperitoneal; conditions: in vivo
Method in brief: (§2)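 Drug given ip to mice as a suspension in 0.5% methylcellulose. At the stated time after dosing, each mouse was placed on a 1 inch knurled rod turning at 6 rpm. Neurotoxicity = inability to stay balanced at least 1 min in each of three trials. Scored as animals toxic/animals tested in small groups.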

Rattus norvegicus [6] = assay: Anticonvulsant activity in po dosed rat assessed as protection against maximal electric shock-induced seizures; format: functional
Rattus norvegicus [7] = assay: Neurotoxicity in rat assessed as neurological deficit at 62.5 mg/kg, po after 24 hrs; format: toxicity, organism-based; set-up: dose 62.5 mg/kg, route oral; conditions: in vivo
Method in brief: (§3)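 Rats dosed orally with test agent suspended in 0.5% methylcellulose and observed for up to 24 h (time-to-peak-effect design). Neurological deficit was scored as ataxia with loss of placing response and muscle tone. Two rats per dose per time point; results given as number toxic/number tested.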

Rattus norvegicus [8] = assay: Neurotoxicity in rat assessed as neurological deficit at 30 mg/kg, po after 2 hrs […]; format: toxicity, organism-based; set-up: dose 30 mg/kg, route oral; conditions: in vivo; method in brief: as §1
Mus musculus [9] = assay: Neurotoxicity in mouse assessed as inability to maintain equilibrium on rotarod at 100 mg/kg, ip after 4 hrs by rotarod test; format: toxicity, organism-based; set-up: dose 100 mg/kg, route intraperitoneal; conditions: in vivo; method in brief: as §2
Mus musculus [10] = species: Mus musculus; assay: Protective index, ratio of TD50 for neurotoxicity in mouse to ED50 for inhibition of maximal electroshock-induced seizures in mouse; format: functional
Rattus norvegicus [11] = assay: Neurotoxicity in rat assessed as neurological deficit at 62.5 mg/kg, po after 2 hrs; format: toxicity, organism-based; set-up: dose 62.5 mg/kg, route oral; conditions: in vivo; method in brief: as §3
Rattus norvegicus [12] = assay: Neurotoxicity in rat assessed as neurological deficit at 500 mg/kg, po after 1 hr; format: toxicity, organism-based; set-up: dose 500 mg/kg, route oral; conditions: in vivo; method in brief: as §1
Rattus norvegicus [13] = assay: Neurotoxicity in rat assessed as neurological deficit at 250 mg/kg, po after 0.25 hrs; format: toxicity, organism-based; set-up: dose 250 mg/kg, route oral; conditions: in vivo; method in brief: as §1
Rattus norvegicus [14] = assay: Neurotoxicity in rat assessed as neurological deficit at 500 mg/kg, po after 6 hrs; format: toxicity, organism-based; set-up: dose 500 mg/kg, route oral; conditions: in vivo; method in brief: as §3
Rattus norvegicus [15] = assay: Neurotoxicity in rat assessed as neurological deficit at 125 mg/kg, po after 24 hrs; format: toxicity, organism-based; set-up: dose 125 mg/kg, route oral; conditions: in vivo; method in brief: as §1
Mus musculus [16] = assay: Anticonvulsant activity in ip dosed mouse assessed as time to show peak effect of protection against maximal electric shock-induced seizures; format: functional
Method in brief: (§4)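 Time-to-peak-effect assay: MES protection read at 0.25–4 h after dosing. Mice ip (60–130 mg/kg), rats po (15 or 30 mg/kg) or ip (30 mg/kg). Groups of 4–8; result is protected/tested.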

Rattus norvegicus [17] = assay: Neurotoxicity in rat assessed as neurological deficit at 125 mg/kg, po after 1 hr; format: toxicity, organism-based; set-up: dose 125 mg/kg, route oral; conditions: in vivo; method in brief: as §1
Rattus norvegicus [18] = assay: Neurotoxicity in rat assessed as neurological deficit at 250 mg/kg, po after 6 hrs; format: toxicity, organism-based; set-up: dose 250 mg/kg, route oral; conditions: in vivo; method in brief: as §1
Rattus norvegicus [19] = assay: Neurotoxicity in rat assessed as neurological deficit at 250 mg/kg, po after 2 hrs; format: toxicity, organism-based; set-up: dose 250 mg/kg, route oral; conditions: in vivo; method in brief: as §1
Rattus norvegicus [20] = assay: Neurotoxicity in rat assessed as neurological deficit at 500 mg/kg, po after 2 hrs; format: toxicity, organism-based; set-up: dose 500 mg/kg, route oral; conditions: in vivo; method in brief: as §1
Mus musculus [21] = assay: Neurotoxicity in mouse assessed as inability to maintain equilibrium on rotarod at 30 mg/kg, ip after 0.5 hrs by rotarod test; format: toxicity, organism-based; set-up: dose 30 mg/kg, route intraperitoneal; conditions: in vivo; method in brief: as §2
Rattus norvegicus [22] = assay: Anticonvulsant activity in po dosed rat assessed as time to show peak effect of protection against maximal electric shock-induced seizures; format: functional; method in brief: as §4
Rattus norvegicus [23] = assay: Neurotoxicity in rat assessed as neurological deficit at 500 mg/kg, po after 4 hrs; format: toxicity, organism-based; set-up: dose 500 mg/kg, route oral; conditions: in vivo; method in brief: as §3
Rattus norvegicus [24] = assay: Neurotoxicity in rat assessed as neurological deficit at 500 mg/kg, po after 24 hrs; format: toxicity, organism-based; set-up: dose 500 mg/kg, route oral; conditions: in vivo; method in brief: as §1
Rattus norvegicus [25] = assay: Neurotoxicity in rat assessed as neurological deficit at 125 mg/kg, po after 8 hrs; format: toxicity, organism-based; set-up: dose 125 mg/kg, route oral; conditions: in vivo; method in brief: as §1
Rattus norvegicus [26] = assay: Neurotoxicity in rat assessed as neurological deficit at 125 mg/kg, po after 0.25 hrs; format: toxicity, organism-based; set-up: dose 125 mg/kg, route oral; conditions: in vivo; method in brief: as §1
Rattus norvegicus [27] = assay: Neurotoxicity in rat assessed as neurological deficit at 62.5 mg/kg, po after 6 hrs; format: toxicity, organism-based; set-up: dose 62.5 mg/kg, route oral; conditions: in vivo; method in brief: as §3

## Cc1cccc(C)c1OCC(=O)NC1CCCCC1O.Cl (racemic; 1)
Mus musculus [1]
  ED50: 43 mg/kg
Rattus norvegicus [2]
  Activity: Non-toxic
Rattus norvegicus [3]
  Activity: Non-toxic
Rattus norvegicus [4]
  Activity: Non-toxic
Mus musculus [5]
  Activity: Non-toxic
Rattus norvegicus [6]
  ED50: 23.6 mg/kg
Rattus norvegicus [7]
  Activity: Non-toxic
Rattus norvegicus [8]
  Activity: Non-toxic
Mus musculus [9]
  Activity: Non-toxic
Mus musculus [10]
  Ratio TD50/ED50: 2.475
Rattus norvegicus [11]
  Activity: Non-toxic
Rattus norvegicus [12]
  Activity: Non-toxic
Rattus norvegicus [13]
  Activity: Non-toxic
Rattus norvegicus [14]
  Activity: Non-toxic
Rattus norvegicus [15]
  Activity: Non-toxic
Mus musculus [16]
  Time: 0.25 h
Rattus norvegicus [17]
  Activity: Non-toxic
Rattus norvegicus [18]
  Activity: Non-toxic
Rattus norvegicus [19]
  Activity: Non-toxic
Rattus norvegicus [20]
  Activity: Non-toxic
Mus musculus [21]
  Activity: Non-toxic
Rattus norvegicus [22]
  Time: 0.25 h
Rattus norvegicus [23]
  Activity: Non-toxic
Rattus norvegicus [24]
  Activity: Non-toxic
Rattus norvegicus [25]
  Activity: Non-toxic
Rattus norvegicus [26]
  Activity: Non-toxic
Rattus norvegicus [27]
  Activity: Non-toxic
